The list is not random: actives were taken first. Their share in the collection is about 2.2%.
SIAE primary = inhibitors of human sialic acid acetylesterase SIAE. hit rate 0.69% among 370,000. Q9HAT2. inhibition, % at 9.66 µM. SIAE FP-Rh probe binding, fluorescence polarization. AID 1053197;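 active = inhibition above a cutoff: mean of compounds within the control limits plus 3 SD of those, cut at about 17% in these data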;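 note: 0% = plate median of compound wells and 100% = probe without SIAE protein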
mABHD4 FP = inhibitors of mouse ABHD4; hit rate 0.54% among 370,000; inhibition, % at 8.92 µM; purified mABHD4, FP-Rh probe fluorescence polarization; AID 720543; Q8VD66;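 active = inhibition exceeding the mean over every tested compound plus 3 SD, cut at about 30% in these data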;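 note: 0% = plate median of compound wells and 100% = S159A mutant with DMSO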
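Test system: mABHD4 protein; Read-out basis: % inhibition; Incubation: 45 min + 60 min at 25 °C; Repeats: single replicate; Technique: fluorescence polarization with parallel and perpendicular emission, 525/598 nm; Compound: 8.92 µM, single dose; Benchmarks: full inhibition S159A mutant plus DMSO, zero as sample-well median.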
HTRA1 inh = blocks human HTRA1 serine peptidase. inhibition, % at 5.96 µM. Q92743. AID 504803. hit rate 0.5% among 340,000. recombinant HTRA1, FP-rhodamine activity-based probe, fluorescence polarization; in the data active = inhibition above about 36%;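 note: 0% = enzyme with DMSO and 100% = wells lacking enzyme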
Target sequence (Q92743 whole entry, looked up): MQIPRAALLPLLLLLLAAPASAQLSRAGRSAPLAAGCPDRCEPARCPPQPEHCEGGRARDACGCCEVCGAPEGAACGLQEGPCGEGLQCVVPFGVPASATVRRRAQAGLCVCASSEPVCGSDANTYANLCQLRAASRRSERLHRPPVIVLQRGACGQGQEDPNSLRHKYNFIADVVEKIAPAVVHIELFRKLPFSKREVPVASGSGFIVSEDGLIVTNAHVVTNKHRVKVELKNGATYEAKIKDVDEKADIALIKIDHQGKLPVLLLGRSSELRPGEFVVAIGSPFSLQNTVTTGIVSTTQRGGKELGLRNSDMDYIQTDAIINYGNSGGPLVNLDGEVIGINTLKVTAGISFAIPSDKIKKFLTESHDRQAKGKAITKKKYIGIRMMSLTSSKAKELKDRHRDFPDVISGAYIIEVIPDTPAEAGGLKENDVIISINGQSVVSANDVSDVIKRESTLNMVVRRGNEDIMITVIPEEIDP
LEDGF integ inh = blocks HIV-1 LEDGF/p75-dependent DNA integration. AID 743269. hit rate 0.64% among 370,000. inhibition, % at 3.7 µM. TR-FRET IN-LEDGF/p75 DNA integration, Eu/Cy5;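 active = inhibition above the screen-wide mean plus 3 SD, cut at about 13% in these data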;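 note: signal is the Cy5 over europium emission ratio at 671 and 618 nm; 0% = plate median of compound wells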
TDP2 inh = TDP2 (human) inhibition, absorbance primary screen. O95551. recombinant TDP2, T5PNP hydrolysis, p-nitrophenol absorbance 415 nm. inhibition, % at 12.8 µM. hit rate 0.34% among 370,000. AID 720702;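 active = inhibition above the mean of all tested compounds plus 3 SD, set per campaign, cut at about 25% in these data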;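 note: 0% = DMSO with enzyme and 100% = buffer with substrate but no TDP2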
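Material: recombinant human TDP2; quantity: TDP2 enzyme at 120 nM final; medium: Tris-HCl pH 7.5 with MgCl2; compound: single concentration, 12.8 µM nominal, with 1% DMSO; incubation: 2 h enzyme incubation at 37 °C; signal: epi absorbance; measure: percent inhibition; benchmarks: high control without enzyme, low control DMSO plus TDP2; repeats: singlicate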
TCR CD3 inh = human TCR-CD3 binding inhibition | hit rate 0.37% among 360,000 | inhibition, % at 9.4 µM | TAMRA-labeled TCR probe fluorescence, biochemical; in the data active = inhibition above about 19%;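 note: recombinant mutant TCR 2C K166C tagged with TAMRA read by polarization; 0% = receptor in buffer alone and 100% = receptor with positive control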
* hit, by the source's call.

What do the screens show for `Cc1ccccc1N1CCN(C2CCCN(C(=O)c3csc(C(C)C)n3)C2)CC1` (configuration not stated)?
SIAE primary: 4; mABHD4 FP: 4; HTRA1 inh: 5; LEDGF integ inh: 15*; TDP2 inh: -2; TCR CD3 inh: 5

How did COc1cc(NC(=O)CCCOc2ccc(Cl)cc2Cl)c(C(=O)O)cc1OC do in these assays?
SIAE primary: -1; mABHD4 FP: 2; HTRA1 inh: -2; LEDGF integ inh: 2; TDP2 inh: 7; TCR CD3 inh: -3

How did CC(C)C1N=C2c3ccccc3N=C(SCc3cc(=O)n4cc(Cl)ccc4n3)N2C1=O (configuration not stated) do in these assays?
SIAE primary: 19*; mABHD4 FP: 3; HTRA1 inh: -4; LEDGF integ inh: 0; TDP2 inh: 12; TCR CD3 inh: -7

How did Cc1cccc(C)c1NC(=O)CSc1nnc(-c2ccco2)c(-c2ccco2)n1 do in these assays?
HTRA1 inh: 50*

What do the screens show for `Cc1cc(C(=O)COC(=O)C2=COCCO2)c(C)n1-c1ccc2c(c1)OCO2`?
SIAE primary: 17*; mABHD4 FP: -6; HTRA1 inh: 2; LEDGF integ inh: 1; TDP2 inh: -11; TCR CD3 inh: 2

What do the screens show for `O=[N+]([O-])c1ccc(Cn2ccc3ccc(-c4ccc5ccn(Cc6ccccc6)c5c4)cc32)cc1`?
SIAE primary: -4; mABHD4 FP: 2; LEDGF integ inh: -4; TDP2 inh: 6

How did CC12C=CC(C)(C3C(=O)NC(=O)C31)C1C3C(=O)NC(=O)C3C12 (configuration not stated) do in these assays?
SIAE primary: 0; mABHD4 FP: 3; LEDGF integ inh: 1; TDP2 inh: -2; TCR CD3 inh: 4

How did CCc1nccn1CC(=O)c1ccc(O)c(O)c1 do in these assays?
SIAE primary: 1; mABHD4 FP: 6; LEDGF integ inh: 1; TDP2 inh: -9

Results for CN1CCN(C(=O)/C(=C/c2ccccc2Cl)NC(=O)c2ccccc2)CC1 ?
SIAE primary: -1; mABHD4 FP: 8; HTRA1 inh: 16; LEDGF integ inh: 45*; TDP2 inh: 5; TCR CD3 inh: 3

How did CCOc1ccccc1-n1c(=S)sc2c(=O)n(-c3ccccc3)c(=S)[nH]c21 do in these assays?
SIAE primary: 19*; mABHD4 FP: 1; HTRA1 inh: -3; LEDGF integ inh: -1; TDP2 inh: 13; TCR CD3 inh: 6

Results for CCN(C(=O)[C@H]1CC(=O)O[C@@H]1c1ccccc1)c1ccccc1 ?
SIAE primary: 4; mABHD4 FP: -3; LEDGF integ inh: 0; TDP2 inh: 7

How did CCCCCCC12C(=Cc3cc4c(cc31)OCCO4)c1cc(OC)c(OC)cc1C(CC(=O)O)N2C(=O)OC (configuration not stated) do in these assays?
SIAE primary: 14; mABHD4 FP: 28; LEDGF integ inh: 2; TDP2 inh: -1; TCR CD3 inh: -4

What do the screens show for `Cc1nn2cc(-c3ccccc3)nc2[nH]c1=O`?
SIAE primary: 22*; mABHD4 FP: 0; HTRA1 inh: 4; LEDGF integ inh: 2; TDP2 inh: 8; TCR CD3 inh: 0

How did O=C1Cc2ccccc2C(=O)N1 do in these assays?
SIAE primary: 6; mABHD4 FP: 10; LEDGF integ inh: 25*; TDP2 inh: 73*; TCR CD3 inh: 0

What do the screens show for `Cc1ccccc1C1=CC(=O)CC(C)(C)C1=O`?
SIAE primary: 5; mABHD4 FP: 0; LEDGF integ inh: -1; TDP2 inh: -1; TCR CD3 inh: 0

Results for O=C(c1cn(-c2ccccc2)nc1-c1cccs1)N(CCO)Cc1ccccc1 ?
SIAE primary: -10; mABHD4 FP: -3; HTRA1 inh: -17; LEDGF integ inh: 0; TDP2 inh: -6; TCR CD3 inh: 0

What do the screens show for `O=C(O)c1ccc(-c2ccc(/C=C3\NC(=O)N(Cc4ccc(Cl)cc4)C3=O)o2)cc1Cl`?
SIAE primary: -24; mABHD4 FP: 18; HTRA1 inh: -7; LEDGF integ inh: 29*; TDP2 inh: 3; TCR CD3 inh: 2

Screening data: PubChem, The Scripps Research Institute Molecular Screening Center
